Data published in ChEMBL document CHEMBL4118140, “Synthesis and in vitro evaluation of homoisoflavonoids as potent inhibitors of nitric oxide production in RAW-264.7 cells” (Bioorg Med Chem Lett, 2018).
Active and inactive are the calls of the source. The calls are words filed in the database; no cut-off is given here.

Legend:
[1] = Cytotoxicity against mouse RAW264.7 cells assessed as cell viability at 1 uM after 24 hrs by CellTiter96 AQueous one solution cell proliferation assay (reference value: 100 +/- 2.4%); format: cell-based; conditions: read-out: Activity
[2] = tested on: RAW264.7; assay: Antiinflammatory activity in mouse RAW264.7 cells assessed as reduction in LPS-induced NO production after 18 hrs by Griess assay; format: functional, cell-based; conditions: RAW264.7, 18 h
Summary of the method: (§1)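 RAW 264.7 macrophages were stimulated with LPS together with test compound at 0.1, 1, 10, 25, 50 and 100 (six levels), with L-NMMA as the reference inhibitor. NO production was measured and expressed as % of the LPS-only control, with inhibition = 100 − that value. Results are mean ± SEM, n = 3, and IC50 came from the concentration series.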

[3] = Cytotoxicity against mouse RAW264.7 cells assessed as cell viability at 100 uM after 24 hrs by CellTiter96 AQueous one solution cell proliferation assay (reference value: 100 +/- 2.4%); format: cell-based; conditions: read-out: Activity
[4] = tested on: RAW264.7; assay: Antiinflammatory activity in mouse RAW264.7 cells assessed as reduction in LPS-induced NO production at 1 uM after 18 hrs by Griess assay relative to control; format: functional; conditions: RAW264.7, 18 h; summary of the method: as §1
[5] = Cytotoxicity against mouse RAW264.7 cells assessed as cell viability at 10 uM after 24 hrs by CellTiter96 AQueous one solution cell proliferation assay (reference value: 100 +/- 2.4%); format: cell-based; conditions: read-out: Activity
[6] = tested on: RAW264.7; assay: Antiinflammatory activity in mouse RAW264.7 cells assessed as reduction in LPS-induced NO production at 10 uM after 18 hrs by Griess assay relative to control; format: functional; conditions: RAW264.7, 18 h; summary of the method: as §1
[7] = Cytotoxicity against mouse RAW264.7 cells assessed as cell viability at 50 uM after 24 hrs by CellTiter96 AQueous one solution cell proliferation assay (reference value: 100 +/- 2.4%); format: cell-based; conditions: read-out: Activity
[8] = tested on: RAW264.7; assay: Effect on beta-actin expression in LPS-stimulated mouse RAW264.7 cells at 10 uM after 18 hrs by Western blot method; format: cell-based; conditions: raw264.7, 18 h
[9] = tested on: RAW264.7; assay: Inhibition of iNOS expression in LPS-stimulated mouse RAW264.7 cells at 10 uM after 18 hrs by Western blot method; format: functional, cell-based

IC50 [2] [µM]	Structure (SMILES)	viability at 24 h, 1 µM [1] [%]	viability at 24 h, 100 µM [3] [%]	inhibition at 1 µM [4] [%]	viability at 24 h, 10 µM [5] [%]	inhibition at 10 µM [6] [%]	viability at 24 h, 50 µM [7] [%]	Activity [8]	iNOS expression inhibition (active/inactive) [9]
12.4	COc1cc(O)c2c(c1)OCC(Cc1ccccc1O)C2=O (centres undefined)	97.7	12.5	2.8	81.1	38	34.2		
14.2	COc1ccc2c(c1)OCC(Cc1ccccc1O)C2=O (centres undefined)	152	31.5	9.2	118	19.7	49.4		
2.91	COc1cc2c(c(OC)c1OC)C(=O)/C(=C/c1ccccc1O)CO2	94.6	10.9	16.2	93.4	83	11.8	Non-Toxic	Active
12.2	COc1cc2c(c(O)c1OC)C(=O)C(Cc1ccccc1O)CO2 (racemic)	97.6	15.5	-11.8	96.7	34.1	41.1		
16.1	CNC(=N)NCCC[C@H](N)C(=O)O [TILARGININE]			-12.5		14.2			
1.26	COc1cc(OC)c2c(c1)OC/C(=C\c1ccccc1O)C2=O	108	11.7	38.5	114	97.2	13.3	Non-Toxic	Active
1.75	COc1ccc2c(c1)OC/C(=C\c1ccccc1O)C2=O	102	11.1	28.4	97.7	91.4	11	Non-Toxic	Active
14.2	COc1cc(OC)c2c(c1)OCC(Cc1ccccc1O)C2=O (racemic)	98.6	41.3	-2.8	165	20.5	55.2		
2.09	COc1cc(O)c2c(c1)OC/C(=C\c1ccccc1O)C2=O	94	11	21.1	97	92.5	10.7	Non-Toxic	Active
13.4	COc1cc2c(c(OC)c1OC)C(=O)C(Cc1ccccc1O)CO2 (racemic)	89.6	44	-24.6	87.2	15.9	58.7		
